In the EternaBench riboswitch data:

System: MS2 coat protein
Test: apparent Kd, MS2 coat protein; higher = weaker binding; RNA-MaP array; FMN 200 µM where present
How it was run: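 Designs were transcribed by stalled E. coli RNA polymerase on Illumina sequencing-chip clusters. They were titrated with SNAP-549-labelled MS2 coat protein from 0.7 or 1.5 nM, doubling to 3 µM, without and then with constant ligand. Buffer: 100 mM Tris-HCl pH 7.5, 80 mM KCl, 4 mM MgCl2, BSA, DTT, yeast tRNA, Tween-20. Green signal was normalised to red-channel RNA signal and control-cluster median Fmax. Apparent Kd is the median of filtered per-cluster binding-curve fits.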

[1] = designed as: OFF switch for flavin mononucleotide, no ligand
[2] = ligand present: flavin mononucleotide, designed as: OFF switch for flavin mononucleotide
[3] = designed as: ON switch for flavin mononucleotide, no ligand
[4] = ligand present: flavin mononucleotide, designed as: ON switch for flavin mononucleotide

Row | Sequence | apparent Kd [1] [nM] | apparent Kd [2] [nM] | apparent Kd [3] [nM] | apparent Kd [4] [nM]
1 | AUGAUGUCAGGAUAUCGUUGGCUCACUUGUGUGUGCCAGUUCGAGAAGGGACAUGAGGAUCACCCAUGUUUUUA | 45 | 252 |  | 
2 | CAUUAUGUUGAGGAUAUGCGCCGGCUCGCUGGCACAGAAGGCGACACAUGAGGAUCACCCAUGUCAGUUCGCGA | 12.2 | 14.8 |  | 
3 | AUCAGCUCGUCAGGAUAUACGUCACUGCGUCAGCAGUGUGGUAAGAUCACAUGAGGAUCACCCAUGUAGAAGGGACGAGAUGAU | 13.8 | 247 |  | 
4 | CGAUAUGAUGCAGGAUAUCUAUCUUGAAUGAGGAGAGAAGGGCAAACCGAGACAUAAGCCUUAUUACAUGAGGAUCACCCAUGU | 10.4 | 9.38 |  | 
5 | CCUAAAAGGAAGGAUAUGCUAGACGAAAGUCUAGCAGAAGGUCCUACAUGAGGAUCACCCAUGUGUCCUAUAGG | 48.5 | 59.4 |  | 
6 | AAAAAACAUGAGGAUCACCCAUGUGAGGAUAUCGAAAAGUCAAAGAAAAAGACGAAAACGAGAAGGCGCAAAAA | 49.6 | 45.5 |  | 
7 | UUAGAUUAUUGAGGAUAUGGUUAUUUUUAUUAACCAGAAGGCAAACUCAACAUGAGGAUCACCCAUGUAUAAAGGGUAUUAGUU | 84.9 | 82.7 |  | 
8 | GUCUUGUCAGGAUAUCUUACAUAACAAUCGUAGUUACAAUUGGAGAAGGGACAUGAGGAUCACCCAUGUUAGCC | 18.7 | 21 |  | 
9 | UGGAUCAUGGGAGGAUAUGGGAAGAUACAUGAGGAUCACCCAUGUUUAAGAAUGCCGAGAGGCAACUAGAAGGCCCAUGAUCCU |  |  | 1090 | 47.9
10 | UCCUUGUCCUGAGGAUAUCCGCGGUUCCCAAAAGGAGAAGGCAGGACAUGAGGAUCACCCAUGUACCGAGAAAACGUGCAGAGU | 12.7 | 105 |  | 
11 | GCACGAUCCUCAGGAUAUCACUGAAACAUGAGGAUCACCCAUGUGCGCAGAUGAGAAGGGAGGACUCCGUCUGACUAAAAGUUA |  |  | 113 | 9.95
12 | CAAACGUGAGGAUAUACAUGAGGAUCACCCAUGUGUUCCUCUAAACUGAAGAAGUAAUGUAGAAGGCACGUUUG | 43.1 | 19.4 |  | 
13 | GGCCGUUUACAUGAGGAUCACCCAUGUCCGGAUUGUUGGCCCAGAAGGCAUUACGAAUUCGGCUAUGAGGAUAUGGGUUACAAG |  |  | 215 | 119
14 | UGCGUUAAGCCCUUAAGUCGUCAACAUGAGGAUCACCCAUGUAGAAGGCAGCGGACGCAGCCGGCUGAGGAUAUACAUGUAGGU | 7.9 | 10.5 |  | 
15 | GGAUGACAAAGUCAUCCUUAACGAACAUGAGGAUCACCCAUGUAGGAUAUGCAACUCAAAGAGUUGCAGAAGGACAUGUGCCUU | 35.9 | 238 |  | 
16 | UUGAAGUCAUCAGGAUAUAGUAUAAAAGACAUAUAUUUUUUCAAACAUGAGGAUCACCCAUGUCGCUAGAAGGGAUUAUAGAUU | 47.3 | 41.3 |  | 
17 | GUAGCUAUCGGAGGAUAUUUAUACCGGAAACGGACAUGAGGAUCACCCAUGUGGCGAAAGCCUUGGGAGAAGGCCGAUAGCUAC |  |  | 29.7 | 4.23
18 | GUCGUGUGAGGAUAUGGAUAGACGCAGUGACAGUAAGCGACCUAGAAGGCACAUGAGGAUCACCCAUGUAUGUG | 45.5 | 84.1 |  | 
19 | GGUUGUGUGUAAGGAUAUGCAUCACUGAGAAAUUUAGUGAGGAAGAUCACAUGAGGAUCACCCAUGUAGAAGGUACACACGUGG | 10.7 | 50.1 |  | 
20 | AACAGGUUCACAUGAGGAUCACCCAUGUUAGCCUAAUGUAGGAGAAGGACGGUAGCUGGGCUGACGUAGGAUAUCCUACUGUGA |  |  | 5.08 | 5.11
21 | GGGCUCGGUGUGAGGAUAUCGGGCUCUAAAGGGCUCGAGAAGGCACAUGAGGAUCACCCAUGUAAGUCGGGCUC | 14.8 | 15 |  | 
22 | CUUUAGUGAGGAUAUGUGGCUUCGAUCGUGAGAUCGAGGCUACAGAAGGCACAUGAGGAUCACCCAUGUUCCUG | 15.7 | 48.5 |  | 
23 | GCGUUGAACGAGAAGGCCAAUACAUGAGGAUCACCCAUGUUAAGAUGUUUUGGAGGAUAUCGUACGCAUUCAAUAUUGCAACGC | 7.63 | 9.47 |  | 
24 | AAAAAGGCAGGAUAUACAUGAGGAUCACCCAUGUUUUAAAAAAAAAAAAAAAAAAAAAGUAGAAGGGCCAAAAA | 55.4 | 45.1 |  | 
25 | GAUUAACAUGAGGAUCACCCAUGUGUGAAUAUGGGAGGAUAUACGUGGACCGUAGUCCGCGUAGAAGGCCUAAUUG |  |  | 279 | 46.1
26 | GUGUACAGAGGAUAUGCUUGAAUCUAGCGAAGCUAGGUUCGACAUGAGGAUCACCCAUGUAGAAGGCUGUACAC | 13.6 | 12.7 |  | 
27 | UGUUGUUCAGGAUAUGGUGUGUUAUACAUGAGGAUCACCCAUGUGGGUCCUGGUUUGGCGUCAGAAGGGAAUGUUG | 539 | 396 |  | 
28 | GGUCCAUUAUGAGGAUAUGGCACCUUAUUGGUGCCAGAAGGCAUAUGUCUUCACAUGAGGAUCACCCAUGUAAUAAAUUGGACC |  |  | 17.4 | 19.5
